The values below come from ChEMBL document CHEMBL1821681, “Synthesis and biological evaluation of derivatives of 4-deoxypodophyllotoxin as antitumor agents” (Eur J Med Chem, 2011).

Each structure is given as a SMILES string.

The first test concerns A549. As to the kind of experiment: Cytotoxicity against human A549 cells after 48 hrs by MTT assay. The class given is functional, cell-based. The following applies: A549, 48 h. In outline: (§1)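 Cells kept at 37 °C under 5% CO2, plated and allowed to attach for 24 h, then exposed in quadruplicate wells for 48 h to five saline-dissolved concentrations. IC50 is the mean of three independent experiments.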
As to `COc1cc([C@@H]2c3cc4c(cc3C[C@H]3COC(=O)[C@@H]32)OCO4)cc(OC)c1OC(=O)NCC(=O)N1CCN(C)CC1`, the half-inhibitory concentration (IC50) – broadly, the concentration that inhibits the measured activity by half – is 3960 nM.
For `COc1cc([C@@H]2c3cc4c(cc3C[C@H]3COC(=O)[C@@H]32)OCO4)cc(OC)c1OC(=O)NCC(=O)N1CCN(c2ccc(O)cc2)CC1`, the IC50 was 2390 nM.
As to `COc1cc([C@@H]2c3cc4c(cc3C[C@H]3COC(=O)[C@@H]32)OCO4)cc(OC)c1OC(=O)NCC(=O)N1CCN(C2CCCC2)CC1`, the 50% inhibitory concentration (IC50) came out at 1720 nM.
In the case of `COc1cc([C@@H]2c3cc4c(cc3C[C@H]3COC(=O)[C@@H]32)OCO4)cc(OC)c1OC(=O)N[C@@H](Cc1ccccc1)C(=O)N1CCNCC1`, the IC50 was 80.2 nM.
`COc1cc([C@@H]2c3cc4c(cc3C[C@H]3COC(=O)[C@@H]32)OCO4)cc(OC)c1OC(=O)N[C@@H](CCSC)C(=O)N1CCN(c2ccc([N+](=O)[O-])cc2)CC1` gave a half-maximal inhibitory concentration (IC50) of 183 nM.
On to `COc1cc([C@@H]2c3cc4c(cc3C[C@H]3COC(=O)[C@@H]32)OCO4)cc(OC)c1OC(=O)N[C@H](CCSC)C(=O)N1CCNCC1`, for which the IC50 stood at 208 nM. The IC50 values of the last two molecules are within 1.5-fold of each other.
Molecule `COc1cc([C@@H]2c3cc4c(cc3C[C@H]3COC(=O)[C@@H]32)OCO4)cc(OC)c1O` [4'-DEMETHYLDEOXYPODOPHYLLOTOXIN] yielded an IC50 of 3750 nM.
`COc1cc([C@@H]2c3cc4c(cc3C[C@H]3COC(=O)[C@@H]32)OCO4)cc(OC)c1OC` [DESOXYPODOPHYLLOTOXIN] returned an IC50 of 470 nM.
The molecule `COc1cc([C@@H]2c3cc4c(cc3[C@@H](O[C@@H]3O[C@@H]5CO[C@@H](C)O[C@H]5[C@H](O)[C@H]3O)[C@H]3COC(=O)[C@H]23)OCO4)cc(OC)c1O` [ETOPOSIDE] gave a half-inhibitory concentration (IC50) of 14800 nM.

Another test deals with HeLa. As to the kind of experiment: Cytotoxicity against human HeLa cells after 48 hrs by MTT assay. The class given is functional, cell-based.
Details: not given
The gist of the method:
as §1
`COc1cc([C@@H]2c3cc4c(cc3C[C@H]3COC(=O)[C@@H]32)OCO4)cc(OC)c1OC(=O)NCC(=O)N1CCN(C)CC1` registered an IC50 of 703 nM. That is a sub-micromolar value.
`COc1cc([C@@H]2c3cc4c(cc3C[C@H]3COC(=O)[C@@H]32)OCO4)cc(OC)c1OC(=O)NCC(=O)N1CCN(c2ccc(O)cc2)CC1` gave a concentration for half-maximal inhibition (IC50) of 7010 nM.
Take `COc1cc([C@@H]2c3cc4c(cc3C[C@H]3COC(=O)[C@@H]32)OCO4)cc(OC)c1OC(=O)NCC(=O)N1CCN(C2CCCC2)CC1`: the IC50 amounted to 3070 nM.
Molecule `COc1cc([C@@H]2c3cc4c(cc3C[C@H]3COC(=O)[C@@H]32)OCO4)cc(OC)c1OC(=O)N[C@@H](Cc1ccccc1)C(=O)N1CCNCC1` showed a concentration for half-maximal inhibition (IC50) of 433 nM.
Same read-out and setting: as for `COc1cc([C@@H]2c3cc4c(cc3C[C@H]3COC(=O)[C@@H]32)OCO4)cc(OC)c1OC(=O)N[C@@H](CCSC)C(=O)N1CCN(c2ccc([N+](=O)[O-])cc2)CC1`, the figure is 191 nM; as for `COc1cc([C@@H]2c3cc4c(cc3C[C@H]3COC(=O)[C@@H]32)OCO4)cc(OC)c1OC(=O)N[C@H](CCSC)C(=O)N1CCNCC1`, 203 nM.
Same read-out and setting: then `COc1cc([C@@H]2c3cc4c(cc3C[C@H]3COC(=O)[C@@H]32)OCO4)cc(OC)c1O` [4'-DEMETHYLDEOXYPODOPHYLLOTOXIN], with 7430 nM.
For `COc1cc([C@@H]2c3cc4c(cc3C[C@H]3COC(=O)[C@@H]32)OCO4)cc(OC)c1OC` [DESOXYPODOPHYLLOTOXIN], it took 36000 nM to reach half-maximal inhibition (IC50).
In the case of `COc1cc([C@@H]2c3cc4c(cc3[C@@H](O[C@@H]3O[C@@H]5CO[C@@H](C)O[C@H]5[C@H](O)[C@H]3O)[C@H]3COC(=O)[C@H]23)OCO4)cc(OC)c1O` [ETOPOSIDE], 50600 nM corresponded to half-maximal inhibition (IC50).

The test system of the next test is SiHa. Description: Cytotoxicity against human SiHa cells after 48 hrs by MTT assay.
Details: not given
The test is classed as functional, cell-based. The gist of the method:
as §1
For orientation: Tetrazolium assays rely on reduction of a dye to a coloured formazan, in cell work by metabolically active cells.
Molecule `COc1cc([C@@H]2c3cc4c(cc3C[C@H]3COC(=O)[C@@H]32)OCO4)cc(OC)c1OC(=O)NCC(=O)N1CCN(C)CC1` yielded a 50% inhibitory concentration (IC50) of 4970 nM.
Same read-out and setting: then `COc1cc([C@@H]2c3cc4c(cc3C[C@H]3COC(=O)[C@@H]32)OCO4)cc(OC)c1OC(=O)NCC(=O)N1CCN(c2ccc(O)cc2)CC1`, with 4760 nM; and `COc1cc([C@@H]2c3cc4c(cc3C[C@H]3COC(=O)[C@@H]32)OCO4)cc(OC)c1OC(=O)NCC(=O)N1CCN(C2CCCC2)CC1`, with 135 nM; and `COc1cc([C@@H]2c3cc4c(cc3C[C@H]3COC(=O)[C@@H]32)OCO4)cc(OC)c1OC(=O)N[C@@H](Cc1ccccc1)C(=O)N1CCNCC1`, with 160 nM.
With `COc1cc([C@@H]2c3cc4c(cc3C[C@H]3COC(=O)[C@@H]32)OCO4)cc(OC)c1OC(=O)N[C@@H](CCSC)C(=O)N1CCN(c2ccc([N+](=O)[O-])cc2)CC1`, the IC50 was 160 nM.
With `COc1cc([C@@H]2c3cc4c(cc3C[C@H]3COC(=O)[C@@H]32)OCO4)cc(OC)c1OC(=O)N[C@H](CCSC)C(=O)N1CCNCC1`, half-maximal inhibition (IC50) was put at 83.9 nM. Compared with the last molecule, the IC50 is about 1.9-fold lower.
Still for that read-out and setting: then `COc1cc([C@@H]2c3cc4c(cc3C[C@H]3COC(=O)[C@@H]32)OCO4)cc(OC)c1O` [4'-DEMETHYLDEOXYPODOPHYLLOTOXIN], with 2070 nM; and `COc1cc([C@@H]2c3cc4c(cc3C[C@H]3COC(=O)[C@@H]32)OCO4)cc(OC)c1OC` [DESOXYPODOPHYLLOTOXIN], with 10200 nM.
The molecule `COc1cc([C@@H]2c3cc4c(cc3[C@@H](O[C@@H]3O[C@@H]5CO[C@@H](C)O[C@H]5[C@H](O)[C@H]3O)[C@H]3COC(=O)[C@H]23)OCO4)cc(OC)c1O` [ETOPOSIDE] displayed a concentration for half-maximal inhibition (IC50) of 30700 nM. Against the preceding molecule, the IC50 is about 3-fold higher.

A further test concerns A549. Description: Induction of cell cycle arrest in human A549 cells assessed as accumulation at sub-G1 phase at 0.1 uM after 48 hrs using propidium iodide staining by FACS analysis (reference value: 21.7 %). The class given is functional.
Details: not given
On the technique in general: In flow cytometry, cells or beads pass a laser one at a time.
As to `COc1cc([C@@H]2c3cc4c(cc3[C@@H](O[C@@H]3O[C@@H]5CO[C@@H](C)O[C@H]5[C@H](O)[C@H]3O)[C@H]3COC(=O)[C@H]23)OCO4)cc(OC)c1O` [ETOPOSIDE], the Activity was 4.1%.

In a further test the test system is A549. As to the kind of experiment: Induction of cell cycle arrest in human A549 cells assessed as accumulation at G1 phase at 0.1 uM after 48 hrs using propidium iodide staining by FACS analysis (reference value: 59.9 %).
Details: not given
The class given is functional.
`COc1cc([C@@H]2c3cc4c(cc3[C@@H](O[C@@H]3O[C@@H]5CO[C@@H](C)O[C@H]5[C@H](O)[C@H]3O)[C@H]3COC(=O)[C@H]23)OCO4)cc(OC)c1O` [ETOPOSIDE]: the Activity is on record as 26%.

The next test relates to A549. As to the kind of experiment: Induction of cell cycle arrest in human A549 cells assessed as accumulation at S phase at 0.1 uM after 48 hrs using propidium iodide staining by FACS analysis (reference value: 36.7 %). The class given is functional.
Details: not given
For the molecule `COc1cc([C@@H]2c3cc4c(cc3[C@@H](O[C@@H]3O[C@@H]5CO[C@@H](C)O[C@H]5[C@H](O)[C@H]3O)[C@H]3COC(=O)[C@H]23)OCO4)cc(OC)c1O` [ETOPOSIDE], the Activity is 59.4%.

A further test relates to A549. Description: Induction of cell cycle arrest in human A549 cells assessed as accumulation at G2/M phase at 0.1 uM after 48 hrs using propidium iodide staining by FACS analysis (reference value: 3.2 %). The test is classed as functional.
Details: not given
For `COc1cc([C@@H]2c3cc4c(cc3[C@@H](O[C@@H]3O[C@@H]5CO[C@@H](C)O[C@H]5[C@H](O)[C@H]3O)[C@H]3COC(=O)[C@H]23)OCO4)cc(OC)c1O` [ETOPOSIDE], the Activity was determined as 10.5%.

The subject of a further test is A549. As to the kind of experiment: Induction of cell cycle arrest in human A549 cells assessed as accumulation at sub-G1 phase at 0.5 uM after 48 hrs using propidium iodide staining by FACS analysis (reference value: 21.7 %). The class given is functional.
Details: not given
Regarding `COc1cc([C@@H]2c3cc4c(cc3C[C@H]3COC(=O)[C@@H]32)OCO4)cc(OC)c1OC` [DESOXYPODOPHYLLOTOXIN], the Activity amounted to 13.1%.

The test system of a further test is A549. As to the kind of experiment: Induction of cell cycle arrest in human A549 cells assessed as accumulation at G1 phase at 0.5 uM after 48 hrs using propidium iodide staining by FACS analysis (reference value: 59.9 %). The test is classed as functional.
Details: not given
On to `COc1cc([C@@H]2c3cc4c(cc3C[C@H]3COC(=O)[C@@H]32)OCO4)cc(OC)c1OC` [DESOXYPODOPHYLLOTOXIN], for which the Activity was determined as 85.5%.

Another test concerns A549. As to the kind of experiment: Induction of cell cycle arrest in human A549 cells assessed as accumulation at S phase at 0.5 uM after 48 hrs using propidium iodide staining by FACS analysis (reference value: 36.7 %). The class given is functional.
Details: not given
On to `COc1cc([C@@H]2c3cc4c(cc3C[C@H]3COC(=O)[C@@H]32)OCO4)cc(OC)c1OC` [DESOXYPODOPHYLLOTOXIN], for which the Activity is 1.4%.
